Published values pooled from the literature.
Compare with care: the assays were run in different laboratories.
CDK1 with cyclin B: Cyclin-dependent kinase 1, with cyclin B (CDK1, Homo sapiens, UniProt P06493)
CDK1 with cyclin A: Cyclin-dependent kinase 1, with cyclin A (CDK1, Homo sapiens, UniProt P06493)
CDK1: Cyclin-dependent kinase 1 (CDK1, Homo sapiens, UniProt P06493)

O=C(Nc1cnn(-c2csc(C(=O)NC3COC3)c2)c1)Nc1ccccc1Cl — remaining activity (CDK1 with cyclin B; enzyme activity; inhibitor; 5 µM): 92.6%
C=CC(=O)Nc1cc(Nc2nccc(Nc3cc(Cl)c(F)cc3C(C)(C)O)n2)c(OC)cc1N1CC[C@@H](N(C)C)C1 — inhibition (CDK1 with cyclin B; enzyme activity; inhibitor; 1 µM): -13%
CN1CC(Oc2cnc(C#N)cc2-c2ccn3nc(NC(=O)C4CC4)cc3c2)C1 — inhibition (CDK1 with cyclin B; enzyme activity; inhibitor; 1 µM): -8%
Cc1cnc(NC2CCOCC2)nc1-n1cnc(C(=O)NC(CN)c2cc(F)cc(Cl)c2)c1 (stereo not shown) — remaining activity (CDK1 with cyclin B; enzyme activity; inhibitor; radiometric; 1 µM): 20%
O=C1NC(=O)c2c1c1c3ccccc3[nH]c1n1cncc21 — remaining signal (CDK1 with cyclin A; cell-free assay; 0.5 µM): 94.8%
COc1cccc2c(NCc3ccccc3)nc(-n3c(N)nc4ccccc43)nc12 — inhibition (CDK1; target engagement in cells; inhibitor; chemoproteomics; 20 mM): -2.6%
Cc1ccc(Nc2nccc(N(C)c3ccc4c(C)n(C)nc4c3)n2)cc1S(N)(=O)=O — inhibition (CDK1 with cyclin B; enzyme activity; inhibitor; 0.3 µM): 14%
Cc1sc(C(=O)NC2COC2)cc1-n1cc(NC(=O)Nc2c(F)cccc2Cl)cn1 — remaining activity (CDK1 with cyclin A; enzyme activity; inhibitor; 10 µM): 105%
CC(C)[C@H](CO)Nc1nc(Nc2cccc(Cl)c2)c2ncn(C(C)C)c2n1 — remaining signal (CDK1 with cyclin A; cell-free assay; 0.5 µM): 31.7%
Cc1ccc(NC(=O)c2ccc(C)c(C(F)(F)F)c2)cc1C#Cc1nn(C2CCC(O)CC2)c2ncnc(N)c12 (stereo not shown) — remaining signal (CDK1 with cyclin B; cell-free assay; 10 µM): 104%
CCN(CC)c1ccc(C2=NNC(=O)CC2C)cc1[N+](=O)[O-] (stereo not shown) — remaining activity (CDK1 with cyclin B; enzyme activity; inhibitor; 10 µM): 111%
CC(C)n1cnc2c(Nc3cccc(Cl)c3)nc(NCCO)nc21 — remaining signal (CDK1 with cyclin B; cell-free assay; 0.5 µM): 46.6%
O=C(Nc1cnn(-c2csc(C(=O)NC3COC3)c2)c1)Nc1c(F)cccc1Cl — remaining activity (CDK1 with cyclin B; enzyme activity; inhibitor; 5 µM): 105%
Nc1nc(Nc2ccc(S(N)(=O)=O)cc2)nn1C(=O)c1c(F)cccc1F — remaining signal (CDK1 with cyclin B; cell-free assay; 0.5 µM): 5.65%
CC(C)(C)c1nc(-c2cccc(NS(=O)(=O)c3c(F)cccc3F)c2F)c(-c2ccnc(N)n2)s1 — remaining activity (Cyclin-dependent kinase 1, with cyclin A2 (CDK1, Homo sapiens, UniProt P06493); enzyme activity; inhibitor; radiometric; 1 µM): 84%
CC(C)(O)[C@H]1CC[C@H](Nc2ccc3ncc(-c4cccc(C(F)(F)F)c4)n3n2)CC1 — remaining activity (CDK1 with cyclin B; enzyme activity; inhibitor; 1 µM): 66.9%
COc1cc(Cl)c(C(=O)N[C@@H](CN[C@H]2CC[C@@H](N)CC2)Cc2ccc(C#N)cc2)cc1-c1ccc(CN[C@H](C)c2ccc(C)cc2)o1 — remaining activity (CDK1 with cyclin B; enzyme activity; inhibitor; 1 µM): 95%
CC(C)(C)c1nc2c(s1)c1nc(N)ncc1c1ccc(NS(=O)(=O)c3c(F)cccc3F)c(F)c12 — remaining activity (Cyclin-dependent kinase 1, with cyclin E1 (CDK1, Homo sapiens, UniProt P06493); enzyme activity; inhibitor; radiometric; 1 µM): 83%
O=C1Nc2ccc(Cl)cc2C1=Cc1cc(Cl)c(O)c(Cl)c1 — remaining signal (CDK1 with cyclin A; cell-free assay; 0.5 µM): 91.9%
CNC(=O)c1cc(Oc2ccc(NC(=O)Nc3ccc(Cl)c(C(F)(F)F)c3)cc2)ccn1 — inhibition (CDK1 with cyclin B; enzyme activity; inhibitor; 10 µM): 10%
COc1cc(OC)c(C=C2C(O)=Nc3ccccc32)c(OC)c1 — remaining signal (CDK1 with cyclin A; cell-free assay; 0.5 µM): 103%
Nc1nc(Nc2ccc(S(N)(=O)=O)cc2)sc1C(=O)c1ccccc1[N+](=O)[O-] — inhibition (CDK1; enzyme activity; inhibitor; 0.1 µM): 90 to 93%
